Experimental findings from ChEMBL document CHEMBL1132217, “Syntheses of biotinylated alpha-galactosylceramides and their effects on the immune system and CD1 molecules” (1999) are described below.

What all share (type): functional
The species named for experiment [1] is Mus musculus. Put plainly: [3H]-TdR uptake measured by spleen cell proliferation assay by adding compound dose of 1 ng/mL. A digest of the protocol: (§1)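 Spleens from female C57BL/6 mice dissociated in RPMI 1640, red cells lysed with Tris NH4Cl, washed three times in PBS. Cells (2.5 × 10^5/well, 10% FCS RPMI 1640) cultured with sample or DMSO vehicle (0.001–0.1%) for 18 h at 37 °C, 5% CO2; [3H]TdR 0.5 μCi/well added, uptake counted by liquid scintillation 8 h later. Mean ± S.D.; p < 0.05 vs vehicle.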

For experiment [2], the species on record is Mus musculus. Put plainly: [3H]TdR uptake measured by spleen cell proliferation assay by adding compound dose of 10 ng/mL. A digest of the protocol:
as §1

Experiment [3] is filed under the species Mus musculus. Put plainly: [3H]TdR uptake measured by spleen cell proliferation assay by adding compound dose of 100 ng/mL. A digest of the protocol: as §1

SMILES strings stand for the structures.

For the molecule `CCCCCCCCCCCCCCC[C@@H](O)[C@H](CO[C@H]1O[C@@H](CO)[C@H](O)[C@H](O)[C@@H]1O)NC(=O)CCCCCCCCCCNC(=O)CCCCCNC(=O)CCCC[C@@H]1SC[C@@H]2NC(=O)N[C@@H]21`, the Incorporation came to 4628 c.p.m in experiment [1], 8665 c.p.m in experiment [2] and 14588 c.p.m in experiment [3].
On the same counts, the results for `CCCCCCCCCCCCCCCC[C@H](CO[C@H]1O[C@@H](CO)[C@H](O)[C@H](O)[C@@H]1O)NC(=O)CCCCCCCCCCNC(=O)CCCCCNC(=O)CCCC[C@@H]1SC[C@@H]2NC(=O)N[C@@H]21` are 4803 c.p.m, 5330 c.p.m and 9427 c.p.m.
For the molecule `CCCCCCCCCCCCCC[C@@H](O)[C@@H](O)[C@H](CO[C@H]1O[C@@H](CO)[C@H](O)[C@H](O)[C@@H]1O)NC(=O)CCCCCCCCCCNC(=O)CCCCCNC(=O)CCCC[C@@H]1SC[C@@H]2NC(=O)N[C@@H]21` (stereo in doubt; form 1), the Incorporation is reported as 4811 c.p.m in experiment [1], 4833 c.p.m in experiment [2] and 5463 c.p.m in experiment [3].
On the same counts, the results for `CCCCCCCCCCCCCCCCCCCCCCCCCC(=O)N[C@@H](CO[C@H]1O[C@H](CO)[C@H](O)[C@H](O)[C@H]1O)[C@H](O)[C@H](O)CCCCCCCCCCCCCC` [RGI-7000] are 13499 c.p.m, 17438 c.p.m and 17636 c.p.m.
